Screening results: PubChem BioAssay, several laboratories
KCNK9 inh: KCNK9 potassium channel inhibitors, primary screen, HEK293 cells, thallium flux; Potassium channel subfamily K member 9 (Homo sapiens), Q9NPC2; FluxOR thallium flux fluorescence; active compounds read low; B-score at 10 µM; actives 1.2% (n = 310,000); AID 488922, 2010;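 active = ratio B-score over 3 SD below the library mean, with starting fluorescence within 5 SD of its mean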;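 note: negative B-score means less thallium flux so channel inhibition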
KCNQ1 act: potentiators or activators of KCNQ1 channel, primary screen, cell-based, thallium flux, high-throughput; CHO-K1 KCNQ1, thallium flux FluxOR fluorescence; active compounds read high; AID 2648, 2010; B-score at 10 µM; actives 0.35% (n = 310,000);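 active = fluorescence ratio B-score, a plate-corrected score, at least three library SD, with initial intensity B-score within 5 SD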
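Doses: Single concentration per compound, DMSO matched to controls | Test system: KCNQ1-transfected CHO-K1 cells | Timing: 90 min dye loading and 20 min compound exposure, both at room temperature | Measured by: Kinetic FluxOR thallium fluorescence, 10-s 1-Hz baseline, 110-s post-stimulus read | Medium: Assay buffer with matched DMSO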
KCNQ1 block: inhibitors of human KCNQ1 channel, primary screen, cell-based, thallium flux, high-throughput. Potassium voltage-gated channel subfamily KQT member 1 (Homo sapiens), P51787. CHO-K1 KCNQ1, FluxOR thallium flux fluorescence; active compounds read high. B-score at 10 µM. actives 1.3% (n = 310,000);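 active = compounds whose thallium flux B-score, printed positive for inhibition, exceeds three library SD while starting fluorescence stays within three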;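 note: channel opened by potassium depolarization with thallium stimulus after 20 min compound exposure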
KCNK3 block: human KCNK3 channel inhibitors, primary screen, CHO cells, FluxOR thallium flux, B-score; Potassium channel subfamily K member 3 (Homo sapiens), O14649; FluxOR fluorescence; active compounds read low; B-score at 10 µM; actives 0.84% (n = 340,000);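 active = B-score under library mean minus 4 SD, starting fluorescence ratio at most library mean plus 5 SD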;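 note: more negative B-score means stronger inhibition of thallium flux through KCNK3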
KCC2 mod: KCC2 cotransporter modulators, thallium flux, primary screen, cell-based, HEK293 KCC2, FluoZin-2 fluorescence, MLSMR; KCC2 cells, thallium flux FluoZin-2 fluorescence; Solute carrier family 12 member 5 (Homo sapiens), Q9H2X9; B-score of Tl+ flux slope (higher = more flux/activation; lower = inhibition) at 10 µM; AID 1456, 2008; actives 2.2% (n = 190,000);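 active = thallium flux slope and its plate-corrected score both differing from the plate sample mean at a set confidence after two filtering rounds, in either direction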;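 note: slope of fluorescence scaled to starting intensity during 10 to 20 s after thallium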
hERG rescue: hERG rescue from dofetilide block, primary screen, cell-based, CHO-hERG, FluxOR thallium flux, dofetilide IC70 | Voltage-gated inwardly rectifying potassium channel KCNH2 (Homo sapiens), Q12809 | dofetilide IC70 present | activation (rescue from dofetilide block), less the hit threshold, % at 10 µM | actives 0.51% (n = 310,000);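 active = activation above the mean of controls blocked by dofetilide plus 5 SD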;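 note: thallium influx through hERG after potassium depolarization seen as dye fluorescence rise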
KCNK9 inh conf: KCNK9 potassium channel inhibitors, confirmation, HEK293 cells, thallium flux, duplicate | shares compounds with KCNK9 inh | FluxOR thallium flux fluorescence | inhibition, % at 10 µM | actives 43% (n = 4,900) | AID 492992, 2010;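 active = thallium signal inhibited by more than 5 SD of the compound-free buffer control wells, on both duplicate plates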;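 note: 0% = assay buffer control wells without compound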
Kir21 sel: mouse Kir2.1 channel inhibition, confirmation, selectivity assay for KCNK9 modulator project, cell-based, HEK293, thallium flux; shares compounds with KCNK9 inh; Kir2.1 cells, FluxOR thallium flux fluorescence; inhibition, % at 10 µM; actives 4% (n = 4,900); AID 492993, 2010;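 active = thallium signal drop more than 5 SD beyond the mean of the no-compound control wells, seen in both duplicate plates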;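 note: signal is fluorescence rise after thallium addition divided by baseline fluorescence; plate controls were assay buffer only for no effect and full block by chlorpromazine control for full effect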
HEK293 Tl ctr: thallium flux in non-induced HEK293 cells, confirmation, counter-screen for KCNK9 inhibitor project, cell-based, second counter screen, non-induced KCNK9-HEK293; shares compounds with KCNK9 inh; FluxOR thallium flux; inhibition, % at 10 µM; actives 40% (n = 4,900);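 active = thallium signal drop beyond 5 SD of the untreated control mean, on both duplicate plates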;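 note: plate controls were buffer only IC0 wells for no effect and SID17386958 at its maximal inhibitory level for full effect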
Active calls of the source: *; i = inactive; . = not tested or not shown. Only some compounds are listed: those with a hit (about 4.1% of all), similar ones and a draw of the others.

SMILES | KCNK9 inh | KCNQ1 act | KCNQ1 block | KCNK3 block | KCC2 mod | hERG rescue | KCNK9 inh conf | Kir21 sel | HEK293 Tl ctr
Cc1cc(C)c(O)c(-c2n[nH]c3c2C(c2cccc(O)c2)N(Cc2ccco2)C3=O)c1 (stereo not drawn) | -11* | i | i | i | 0.061 | -9 | 58%* | i | 41%*
COC(=O)CSc1nc(-c2ccccc2)cc(-c2ccco2)c1C#N | -8.9* | i | i | i | -1 | -2 | 31%* | i | 28%*
C[C@@H](C(=O)NCc1ccccc1)[C@H]1C[C@]1(C)[C@H](NC(=O)OCc1ccccc1)c1ccccc1 | -9.2* | i | i | i | 0.33 | -8 | 49%* | i | i
CCCCOc1ccccc1NC(=O)c1ccco1 | i | i | i | i | -0.15 | -6 | . | . | .
COc1ccc(-c2noc(C3CCCN(S(=O)(=O)c4cccc(Cl)c4)C3)n2)cc1OC (stereo not drawn) | -8.1* | i | i | i | . | -12 | i | i | 26%*
O=C(NCCc1cccc(Cl)c1)c1ccc(Cl)c([N+](=O)[O-])c1 | i | i | i | i | -0.2 | -15 | i | i | i
OC(COC(c1ccc(Cl)cc1)c1ccc(Cl)cc1)CN1CCc2ccccc2C1 (stereo not drawn) | -16* | i | i | i | -0.1 | -23 | 58%* | i | 38%*
C[C@H]1C(=O)N(C)CCN1C(=O)c1cccc(OC2CCN(CC(C)(C)C)CC2)c1 | i | i | i | i | . | -4 | . | . | .
CCOC(=O)Cn1c(S(=O)(=O)Cc2ccc(F)cc2)nc(-c2ccccc2)c1-c1ccccc1 | -9.1* | i | i | i | 0.48 | -7 | 34%* | i | 39%*
O=C(Nc1ccc(NS(=O)(=O)c2ccc([N+](=O)[O-])cc2)cc1)c1ccco1 | i | i | i | i | . | -1 | . | . | .
Cc1ccc(SCC(=O)NC2CCS(=O)(=O)C2)cc1C (stereo not drawn) | . | . | . | i | . | . | . | . | .
CCCCc1ccc(-n2nnnc2SCC(=O)Nc2cc(OC)c([N+](=O)[O-])cc2C)cc1 | i | i | i | i | -0.86 | -9 | i | i | i
CCOc1cccc(-c2c(C(=O)N/N=C/c3c(F)cccc3Cl)nnn2-c2nonc2N)c1 | -9.4* | i | i | i | . | -10 | i | i | i
COc1ccc(OCC(=O)Nc2ccc3c(c2)nc(CCn2ccccc2=O)n3C)cc1 | i | i | i | i | . | -9 | . | . | .
CCN(CC)c1ccc(/C=c2\sc3nnc(-c4ccccc4Cl)n3c2=O)cc1 | -11* | i | 7* | i | . | 9.3* | 44%* | i | i
O=C1C2C3C=CC(C4CC34)C2C(=O)N1/N=C/c1ccc(-c2ccc(Cl)cc2[N+](=O)[O-])o1 (stereo not drawn) | i | i | i | i | . | -14 | i | i | i
Cc1ccc(NC(=O)c2oc3ccccc3c2NC(=O)C2CCCO2)cc1C (stereo not drawn) | i | i | i | i | . | -20 | i | i | i
Cc1cc(C(=O)Nc2cccc3ccccc23)c(C)o1 | i | i | i | i | . | -1 | . | . | .
CC(=O)Oc1cc(C)cc2oc(=O)cc(-c3ccccc3)c12 | i | i | i | i | . | -7 | . | . | .
COc1ccc(/C=N/n2c(N)nc(-c3ccccc3)c2-c2ccccc2)cc1 | i | i | i | i | -0.62 | -40 | i | i | i
COc1cccc(/C=N/NC(=O)c2cc(-c3ccccn3)nc3ccccc23)c1O | . | . | . | i | . | . | . | . | .
CCc1ccc2[nH]c(=O)c(CN(Cc3ccccc3OC)Cc3nnnn3Cc3ccco3)cc2c1 | i | i | i | i | -1.7 | -6 | . | . | .
COc1cc(SC#N)ccc1N=Cc1c(C)[nH]n(-c2ccc(C)c(C)c2)c1=O | i | i | i | i | 0.048 | -4 | i | i | i
O=C(Nc1cccc(Cl)c1)Nc1cccc(C(=O)O)c1 | i | i | i | i | -0.21 | -10 | . | . | .
Cc1ccc(Cl)cc1Nc1nc(-c2sc(NC(=O)c3ccco3)nc2C)cs1 | -12* | i | i | i | -0.31 | -29 | 34%* | i | i
SMILES | KCNK9 inh | KCNQ1 act | KCNQ1 block | KCNK3 block | KCC2 mod | hERG rescue | KCNK9 inh conf | Kir21 sel | HEK293 Tl ctr
COc1cccc(CN(C)c2nc(-c3cccs3)nc3ccccc23)c1 | -9.2* | i | i | i | 0.41 | -22 | 54%* | i | 41%*
O=C(NCc1ccco1)c1cc(S(=O)(=O)N2CCCc3ccccc32)ccc1Cl | i | i | i | i | -3 | -11 | i | i | i
COc1ccc(NC(=O)CN(C)C(=O)c2sc3cc(Cl)ccc3c2Cl)cc1 | i | i | i | i | . | -8 | . | . | .
CC(C)CN(C(=O)COC(=O)C12CC3CC(CC(C3)C1)C2)c1c(N)n(Cc2ccccc2)c(=O)[nH]c1=O | i | i | i | i | . | -1 | . | . | .
Cc1ccc(C(=O)NCCc2cccc(Cl)c2)cc1[N+](=O)[O-] | i | i | i | i | -1.3 | -10 | i | i | i
N#Cc1c(SCc2ccc(Cl)cc2)sc(C(=O)c2ccccc2)c1N | -11* | i | i | i | -0.76 | -6 | 26%* | i | 34%*
COc1ccc(-c2ocnc2C(=O)Nc2ccccc2N2CCCCC2)cc1 | -9.3* | i | i | i | 0.87 | -8 | i | i | 28%*
Cc1oc(CC(C)C)cc1C(=O)Nc1cccc2ccccc12 | -9.5* | i | i | i | 0.54 | -4 | i | i | 40%*
COc1ccc(/C=N\NC(=O)c2ccc(-c3ccccc3)cc2)cc1COC(C)=O | i | i | i | i | . | -11 | . | . | .
